Measurements taken from BindingDB's records for doi:10.1021/jm030110r (Pharmaceutical Research Institute, 2003).

Molecular target: Proto-oncogene tyrosine-protein kinase Src (Rattus norvegicus, UniProt Q9WUD9)
Test: Inhibition of v-Src tyrosine kinase autophosphorylation in SR3Y1 cells after 15 hr
Outline: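 SR-3Y1 cells exposed to drug 15 h, lysed on ice 20 min in Tris pH 7.5 RIPA-type buffer with protease inhibitors and 1 mM vanadate. Equal-protein lysates run on SDS-PAGE, blotted with anti-phosphotyrosine antibody, HRP secondary, ECL detection. IC50 = concentration halving tyrosine phosphorylation.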

Sequence of Proto-oncogene tyrosine-protein kinase Src (Q9WUD9 2-536 limits assumed): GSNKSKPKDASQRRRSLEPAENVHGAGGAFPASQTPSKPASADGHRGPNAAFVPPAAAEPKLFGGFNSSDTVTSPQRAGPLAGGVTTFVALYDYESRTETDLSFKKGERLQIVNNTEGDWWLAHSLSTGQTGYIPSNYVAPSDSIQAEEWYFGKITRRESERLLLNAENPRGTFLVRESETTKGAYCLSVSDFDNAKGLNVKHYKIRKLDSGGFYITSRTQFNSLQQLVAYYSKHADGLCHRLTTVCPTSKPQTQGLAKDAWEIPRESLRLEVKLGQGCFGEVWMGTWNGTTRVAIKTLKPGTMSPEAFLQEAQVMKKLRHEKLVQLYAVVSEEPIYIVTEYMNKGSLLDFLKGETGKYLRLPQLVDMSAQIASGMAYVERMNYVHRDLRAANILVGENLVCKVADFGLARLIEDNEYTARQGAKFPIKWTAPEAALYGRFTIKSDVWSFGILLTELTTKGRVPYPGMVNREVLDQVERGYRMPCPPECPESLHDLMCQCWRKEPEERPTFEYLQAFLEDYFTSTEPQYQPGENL

- IC50: 13 nM
Structure (SMILES): C[C@@H]1C[C@H]2O[C@@H]2\C=C/C=C/C(=N\OCC(=O)N2CCN(C)CC2)Cc2c(Cl)c(O)cc(O)c2C(=O)O1 [16-Chloro-17,19-dihydroxy-4-methyl-3,7-dioxa-tricyclo[13.4.0.0*6,8*]nonadeca-1(19),9,11,15,17-pentaene-2,13-dione 13-{O-[2-(4-methyl-piperazin-1-yl)-2-oxo-ethyl]-oxime}]
